In publication PMC4177335 (ChemMedChem, 2014):
“Also recorded” adds a separate entry of the source. Where two headings read alike, the source gives them in different places.

Legend:
[1] = tested on: histone H3K4me3; assay: Parasite histone methylation analysis; type: cell-based, P. falciparum 3D7; details: 5-fold IC50, 12 hours, relative to DMSO control
Method in brief: (§1)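 3D7 cultures were exposed for 12 h to test compound, chloroquine or DMSO vehicle. Infected blood was saponin-treated (0.15% in PBS) to remove red cells, and freed parasites were lysed by bath sonication in 2% SDS for Western blot. Trimethyl-specific bands were quantified by densitometry, normalized to core histone H3 signal and expressed relative to DMSO-treated parasites.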

[2] = tested on: histone H3K9me3; assay: Parasite histone methylation analysis; type: cell-based, P. falciparum 3D7; details: 5-fold IC50, 12 hours, relative to DMSO control
Method in brief: as §1

[3] = tested on: P. falciparum 3D7 strain parasites; assay: In vitro P. falciparum growth and proliferation assay; type: cell-based, Plasmodium falciparum; details: for IC50: read-out: Pf3D7 IC50; for fold reduction in Pf3D7 activity: versus the comparator analogue named in the sentence
[4] = tested on: HepG2 cells; assay: In vitro cytotoxicity assay; type: cell-based, human; details: for HepG2/Pf3D7: ratio HepG2 IC50 / Pf3D7 IC50; for IC50: read-out: HepG2 IC50
[5] = tested on: HepG2 cells; details: Table 5; ref [21]; cited from earlier work
[6] = tested on: highly synchronized P. falciparum parasites; details: throughout the intraerythrocytic life cycle; ref [13]; cited from earlier work
[7] = tested on: histone H3K4me3; details: ref [13]; cited from earlier work
[8] = tested on: histone H3K9me3; details: ref [13]; cited from earlier work
[9] = ref [21]; cited from earlier work
[10] = tested on: chloroquine-sensitive and chloroquine-resistant parasites; details: ref [13]; cited from earlier work
[11] = cited from earlier work
[12] = cited from earlier work; remark: listed apart in the source
[13] = microsomes, cited from earlier work
[14] = Plasmodium falciparum, 3D7, 72 h
[15] = P. falciparum 3D7 strain, three-day SYBR Green I assay
[16] = HepG2 cells, three days, CellTiterBlue

Compound | IC50 [3, 14] | fold reduction in Pf3D7 activity [3] | IC50 [3, 15] | HepG2/Pf3D7 [4] | IC50 [4, 16] | IC50 ([4]; Homo sapiens, HepG2, 72 h) | also measured
CCN(CC)CCCC(C)Nc1ccnc2cc(Cl)ccc12 (stereo not drawn) [chloroquine] | – | – | – | – | – | – | H3K4me3 levels in treated parasites [1]: slight decrease; H3K9me3 levels in treated parasites [2]: slight increase
COc1cc2nc(N3C=CC=CC=C3)nc(NC3CCN(Cc4ccccc4)CC3)c2cc1OC [Compound 4, (1-Benzyl-4-piperidyl)[2-(1-azepinyl)-6,7-dimethoxy-4-quinazolinyl]amine] | 29.1 nM | – | – | – | – | – | Pf3D7 activity (in words) ([3]; P. falciparum 3D7 strain): comparable to 1
COc1cc2nc(N3CCN(C)CC3)nc(NC(C)C)c2cc1OC [Compound 51, (Isopropyl)[6,7-dimethoxy-2-(4-methyl-1-piperazinyl)-4-quinazolinyl]amine] | > 300 nM | 7-17 fold | – | – | – | – | –
COc1cc2nc(N3CCCN(C)CC3)nc(N(C)C3CCN(Cc4ccccc4)CC3)c2cc1OC [Compound 60, (1-Benzyl-4-piperidyl)-N-methyl[6,7-dimethoxy-2-(4-methyl-1,4-diazepin-1-yl)-4-quinazolinyl]amine] | – | 10-20 fold | 159 nM | 37.9 | 6000 nM | – | –
COc1cc2nc(N3CCCCC3)nc(N(C)C3CCN(Cc4ccccc4)CC3)c2cc1OC [Compound 61, (1-Benzyl-4-piperidyl)-N-methyl(6,7-dimethoxy-2-piperidino-4-quinazolinyl)amine] | 495 nM | 10-20 fold | – | 16.4 | – | 8100 nM | –
c1ccc(CN2CCC(Nc3nc(N4CCCCC4)nc4ccccc34)CC2)cc1 [Compound 74, (1-Benzyl-4-piperidyl)(2-piperidino-4-quinazolinyl)amine] | 385 nM | – | – | – | – | – | –
COc1cc2nc(N3C=CC=CC=C3)nc(N(C)C3CCN(Cc4ccccc4)CC3)c2cc1OC [Compound 62, (1-Benzyl-4-piperidyl)-N-methyl[2-(1-azepinyl)-6,7-dimethoxy-4-quinazolinyl]amine] | 400 nM | 10-20 fold | – | 13.6 | – | 5400 nM | –
COc1cc2nc(N3CCN(c4ccccn4)CC3)nc(N(C)C3CCN(Cc4ccccc4)CC3)c2cc1OC [Compound 63, (1-Benzyl-4-piperidyl)-N-methyl{6,7-dimethoxy-2-[4-(2-pyridyl)-1-piperazinyl]-4-quinazolinyl}amine] | 472 nM | 10-20 fold | – | 20.4 | – | 9600 nM | –
COc1cc2nc(N3CCN(c4ccccn4)CC3)nc(OC3CCN(Cc4ccccc4)CC3)c2cc1OC [Compound 66, 4-(1-Benzyl-4-piperidyloxy)-6,7-dimethoxy-2-[4-(2-pyridyl)-1-piperazinyl]quinazoline] | 2060 nM | – | – | 7.7 | – | 15700 nM | –
COc1cc2nc(N3CCCN(C)CC3)nc(OC3CCN(Cc4ccccc4)CC3)c2cc1OC [Compound 65, 4-(1-Benzyl-4-piperidyloxy)-6,7-dimethoxy-2-(4-methyl-1,4-diazepin-1-yl)quinazoline] | – | – | 1460 nM | 5.4 | 7900 nM | – | –
CN1CCCN(c2nc(NC3CCN(Cc4ccccc4)CC3)c3ccccc3n2)CC1 [Compound 73, (1-Benzyl-4-piperidyl)[2-(4-methyl-1,4-diazepin-1-yl)-4-quinazolinyl]amine] | – | – | 101 nM | 69.6 | 7000 nM | – | –
(1-Benzyl-4-piperidyl){6,7-dimethoxy-2-[4-(2-pyridyl)-1-piperazinyl]-4-quinazolinyl}amine [Compound 75] | – | – | 354 nM | 14.2 | 5000 nM | – | –
COc1cc2nc(N3CCCN(C)CC3)nc(NC3CCN(Cc4ccccc4)CC3)c2cc1OC [Compound 1, (1-Benzyl-4-piperidyl)[6,7-dimethoxy-2-(4-methyl-1,4-diazepin-1-yl)-4-quinazolinyl]amine] | 43.4 nM | – | – | 110.6 | – | – | H3K4me3 levels in treated parasites [1]: decreased; H3K9me3 levels in treated parasites [2]: decreased; HepG2/3D7 [5]: 110.6; killing phenotype [6]: fast killing phenotype; H3K4me3 levels of the parasite [7]: decrease; also recorded: reduced; H3K9me3 levels of the parasite [8]: decrease; rat plasma t1/2 [9]: >4 h; potency against chloroquine-sensitive versus chloroquine-resistant parasites [10]: equally potent; logD pH 3 ([11]; pH 3): 0.5; logD pH 7.4 ([11]; pH 7.4): 5; solubility pH 2 ([12]; pH 2): >100 μg/ml; solubility pH 6.5 ([12]; pH 6.5): >100 μg/ml; rat microsome t1/2 [13]: 0.883 h; in vitro CLint ([13]; rat): 33 μl/min/mg protein
